An excerpt weighted towards active compounds, which were near 7.6% of everything screened.
D1 mod – D1 dopamine receptor (human) allosteric modulation | 5.9% of 58,000 active | AID 641 | HEK293 D1, CRE-luciferase, dopamine EC30 potentiation; actives deviate in either direction | B-score at 10 µM;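 active means luminescence count or its row- and column-corrected plate score outside the 99.7% band of the plate's sample wells, on either side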
hDAT+cocaine – changed human dopamine transporter uptake under cocaine IC80; LLC-PK1 hDAT cells, [14C]-dopamine uptake with cocaine IC80; actives deviate in either direction; Q01959; 1.3% of 110,000 active; B-score at 10 µM;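 active means Z score or B-score, a plate-position-corrected score, falls beyond the plate's 99.7% confidence bounds, in either direction; inactive means both scores lie inside the 99.7% bounds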;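 further: scored against the spread of the other compound wells on the same plate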
M1 antag – M1 muscarinic receptor (rat) antagonism. B-score at 10 µM. P08482. CHO-M1 cells, Fluo-4 calcium, ACh EC80 antagonist mode; active compounds read low. 3.4% of 64,000 active;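 active means calcium fluorescence response, raw or row-and-column corrected B-score, differing from the plate sample mean either way at a set confidence level, mostly lower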
Target sequence (P08482 whole entry, looked up): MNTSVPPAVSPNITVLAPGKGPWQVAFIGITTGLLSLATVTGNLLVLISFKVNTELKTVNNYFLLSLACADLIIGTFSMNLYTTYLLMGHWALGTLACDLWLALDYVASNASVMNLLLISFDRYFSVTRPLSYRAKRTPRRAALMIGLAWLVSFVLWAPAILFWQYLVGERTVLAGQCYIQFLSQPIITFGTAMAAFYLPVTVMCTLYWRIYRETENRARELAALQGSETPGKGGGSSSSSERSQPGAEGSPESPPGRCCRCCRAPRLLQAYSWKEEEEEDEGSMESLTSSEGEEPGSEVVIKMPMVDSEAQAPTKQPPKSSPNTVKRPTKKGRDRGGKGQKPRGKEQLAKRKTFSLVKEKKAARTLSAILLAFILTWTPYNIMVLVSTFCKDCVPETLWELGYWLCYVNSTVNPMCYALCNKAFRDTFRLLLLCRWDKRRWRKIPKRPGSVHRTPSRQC
Jurkat viability – cytotoxic compounds reducing Jurkat cell viability; Jurkat E6.1 viability, ATP luminescence, 48 h; inhibition, % at 4 µM; 1.2% of 56,000 active;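 active means inhibition above the mean inhibition of all tested compounds plus 3 SD, cut at about 28% in these data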
M1 ag – agonists of M1 muscarinic receptor | CHO-M1 cells, Fluo-4 calcium fluorescence, agonist mode; active compounds read high | B-score at 10 µM | 3% of 64,000 active;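 active means fluorescence rise, raw or as B-score row- and column-corrected plate score, outside the 99.7% band of its plate's samples, either direction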
HEK293 NFkB inh – inhibitors of the PMA/ionomycin-induced NF-kB reporter in HEK293 cells; AID 465; HEK-293 NF-kB luciferase reporter, luminescence; inhibition, % at 3 µM; 0.21% of 62,000 active;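 active means inhibition above the mean of all tested compounds plus 3 SD, cut at about 40% in these data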;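 further: 0% = stimulated DMSO wells and 100% = 10 µM reference inhibitor 5653914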
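Signal: luciferase luminescence; Material: HEK-293 cells with stable firefly luciferase reporter driven by four HIV NF-kB elements; Probe or stimulus: PMA with ionomycin; Replication: tested once; Times: 1 h compound pretreatment, then 16 h stimulation at 37 °C, 5% CO2; Benchmarks: DMSO and 10 µM reference inhibitor; Evaluation: per-plate % inhibition versus controls.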
* hit, by the source's call; ! = repeats disagree.

How did c1ccc(-c2c(-c3ccccc3)n(Cc3ccco3)c3ncnc(NCCCn4ccnc4)c23)cc1 do in these assays?
hDAT+cocaine: 1.3

How did Cc1cc(=O)n2nc(-c3ccccc3)sc2n1 do in these assays?
D1 mod: -0.8; hDAT+cocaine: -2.7*; M1 antag: -0.0076; Jurkat viability: 3; M1 ag: -0.32; HEK293 NFkB inh: -4

Results for CC1(C)c2ssc(=S)c2-c2ccccc2N1C(=O)c1ccco1 ?
D1 mod: -0.92; hDAT+cocaine: -0.17; M1 antag: 0.21; Jurkat viability: 3; M1 ag: 0.55; HEK293 NFkB inh: 15

What do the screens show for `Cc1ccc(O)c(NC(=O)CCC2CCCCC2)c1`?
D1 mod: 0.93; hDAT+cocaine: -1.4; M1 antag: -0.57; Jurkat viability: 39*; M1 ag: 0.0027; HEK293 NFkB inh: -7

What do the screens show for `Cc1ccc(S(=O)(=O)c2c(N)n(Cc3ccco3)c3nc4ccccc4nc23)cc1C`?
hDAT+cocaine: 1.9

What do the screens show for `Cc1cc(C)c2nc(SCC(=O)Nc3ccc(S(=O)(=O)N4CCCC4)cc3)c(C)cc2c1`?
hDAT+cocaine: -0.062

What do the screens show for `Cc1cc(N2CCN(c3ccccc3)CC2)n2nnnc2n1`?
D1 mod: -0.62; M1 antag: -0.38; Jurkat viability: -9; M1 ag: -0.96; HEK293 NFkB inh: 2

What do the screens show for `O=C(c1ccc2c(=O)n3c(nc2c1)CCCCC3)N1CCN(C(c2ccccc2)c2ccccc2)CC1`?
hDAT+cocaine: -4.1*

How did CCOC(NC(=O)c1ccccc1)C(NC(=O)c1ccccc1)OCC (stereo not drawn) do in these assays?
D1 mod: -0.48; hDAT+cocaine: -0.31; M1 antag: 0.013; Jurkat viability: -6; M1 ag: 0.58; HEK293 NFkB inh: 20

How did Cc1ccc(C)c(S(=O)(=O)C(C#N)c2nc3ccccc3nc2N2CC(C)OC(C)C2)c1 (stereo not drawn) do in these assays?
D1 mod: -2.7*; hDAT+cocaine: 0.17; M1 antag: -0.0087; Jurkat viability: -5; M1 ag: 5.5; HEK293 NFkB inh: 2

What do the screens show for `COCCn1c(=O)[nH]c2cc(C(=O)NCCN3CCN(c4cccc(Cl)c4)CC3)ccc2c1=O`?
D1 mod: -3.5*; hDAT+cocaine: 0.54; M1 antag: -0.063; M1 ag: 2.7; HEK293 NFkB inh: 24

How did O=C(Nc1ccc(Cl)cc1C(=O)O)c1ccc2c(c1)C(=O)N(Cc1ccco1)C2=O do in these assays?
D1 mod: -0.63; M1 antag: 1.3; Jurkat viability: -4; M1 ag: 1.5; HEK293 NFkB inh: 12

What do the screens show for `O=C1N/C(=C\c2ccccc2)c2ccccc21`?
D1 mod: -0.23; hDAT+cocaine: -0.29; M1 antag: -0.19; Jurkat viability: 81*; M1 ag: 0.26; HEK293 NFkB inh: 19

What do the screens show for `CCCCNc1ncnc2c1cnn2-c1ccc(Cl)cc1`?
D1 mod: -2; hDAT+cocaine: 1.9; M1 antag: -0.094; Jurkat viability: 86*; M1 ag: -0.1; HEK293 NFkB inh: -16

What do the screens show for `Cc1ccc(-c2cc3nc(C)cc(NCc4ccco4)n3n2)cc1`?
D1 mod: -1.9; hDAT+cocaine: -3.9*; M1 antag: 0.73; Jurkat viability: 2; M1 ag: -0.15; HEK293 NFkB inh: -23

What do the screens show for `CCN1CCN(c2nc(-c3cccnc3)nc3ccccc23)CC1`?
D1 mod: -4.3*; hDAT+cocaine: -0.18; M1 antag: -0.34; Jurkat viability: 11; M1 ag: 0.4; HEK293 NFkB inh: 12

Results for O=C(CSc1nnc2ccccn12)NC(=O)NC1CCCCC1 ?
D1 mod: -5.5*; hDAT+cocaine: -0.16; M1 antag: -0.093; Jurkat viability: 0; M1 ag: -0.15; HEK293 NFkB inh: 7

Results for Cc1cccnc1Nc1nc(-c2ccc(O)cc2)cs1 ?
hDAT+cocaine: 4.6*

What do the screens show for `CCOCCCN1CC(C(=O)NCCc2ccccc2)CC1=O` (stereo not drawn)?
D1 mod: 0.48; hDAT+cocaine: -0.12; M1 antag: 2.2*; Jurkat viability: 4; M1 ag: 0.29; HEK293 NFkB inh: 13

Source: PubChem BioAssay
